Test results reported in ChEMBL document CHEMBL1139013, “Synthesis and biological evaluation of novel 9-substituted-8-hydroxyadenine derivatives as potent interferon inducers” (J Med Chem, 2006).

Legend:
[1] = system: Splenocyte; experiment: Induction of IFN in C3H/HeJ mouse splenocytes at 10 nM; assay type: functional
How it was run: (§1)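 Mouse splenocytes are suspended at 2 × 10⁶ cells/mL in MEM with 5% fetal calf serum, penicillin and streptomycin. They are mixed 1:1 with compound (DMSO stock diluted 500-fold in medium) and cultured 18 h at 37 °C in 5% CO₂. Supernatants are filter-sterilized and stored at -80 °C. IFN (IU/mL) is measured by L929/vesicular stomatitis virus bioassay.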

[2] = system: Mus musculus; experiment: Induction of IFN in BALB/c mice at 0.3 mg/kg, po; assay type: functional
[3] = system: Splenocyte; experiment: Induction of IFN in C3H/HeJ mouse splenocytes at 30 nM; assay type: functional; how it was run: as §1
[4] = system: Mus musculus; experiment: Induction of IFN in BALB/c mice at 0.1 mg/kg, po; assay type: functional
[5] = system: Splenocyte; experiment: Induction of IFN in C3H/HeJ mouse splenocytes at 3 nM; assay type: functional; how it was run: as §1
[6] = system: Splenocyte; experiment: Induction of IFN in C3H/HeJ mouse splenocytes at 100 nM; assay type: functional; how it was run: as §1
[7] = system: Splenocyte; experiment: Induction of IFN in C3H/HeJ mouse splenocytes at 1 nM; assay type: functional; how it was run: as §1
[8] = system: Cynomolgus monkey; experiment: Induction of IFN in cynomolgus monkey at 1 mg/kg, po; assay type: functional, Macaca fascicularis
[9] = system: Mustela putorius furo; experiment: Emetic activities in ferret at 0.3 mg/kg, po; assay type: organism-based; set-up: dose 0.3 mg/kg, route oral; details: in vivo
How it was run: (§2)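 Oral dosing of male ferrets (4 months old) with compound in 0.5% sodium carboxymethyl cellulose vehicle; doses 0.3-30 mg/kg, 5 animals per group. Animals housed singly, video-recorded continuously for 6 h. Tapes scored afterwards for presence or absence of vomiting; reported as number vomiting per group.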

[10] = system: Mustela putorius furo; experiment: Emetic activities in ferret at 3 mg/kg, po; assay type: organism-based; set-up: dose 3 mg/kg, route oral; details: in vivo; how it was run: as §2
[11] = system: Cynomolgus monkey; experiment: Induction of IFN in cynomolgus monkey at 0.3 mg/kg, po; assay type: functional, Macaca fascicularis
[12] = system: Cynomolgus monkey; experiment: Induction of IFN in cynomolgus monkey at 0.1 mg/kg, po; assay type: functional, Macaca fascicularis
[13] = Cmax in ferret at 3 mg/kg, po; assay type: ADME, organism-based, Mustela putorius furo; set-up: dose 3 mg/kg, route oral; details: in vivo
How it was run: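 Male ferrets, 4 months old, dosed orally with compound suspended in 0.5% sodium carboxymethyl cellulose. Blood (0.5 mL) drawn from jugular vein; serum separated at 1630g, 10 min, 4 °C, stored at -20 °C. Compound concentration measured by HPLC; maximum concentration reported in ng/mL.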

| SMILES | Activity [1] [IU/ml] | Activity [2] [IU/ml] | Activity [3] [IU/ml] | Activity [4] [IU/ml] | Activity [5] [IU/ml] | Activity [6] [IU/ml] | other results |
| --- | --- | --- | --- | --- | --- | --- | --- |
| CCCCNc1nc(N)c2nc(O)n(Cc3ccc(F)c(F)c3)c2n1 | 6.4 | 338 | 14.7 | 35 | <0.5 | 7.1 | – |
| CCCCNc1nc(N)c2nc(O)n(Cc3ccc([N+](=O)[O-])cc3)c2n1 | 11.6 | 444 | 4.5 | 61 | <0.5 | 2 | – |
| CCCCNc1nc(N)c2nc(O)n(Cc3ccc(-c4ccccc4)cc3)c2n1 | – | – | 0.5 | – | – | 3.4 | – |
| Nc1nc(NCc2ccccc2)nc2c1nc(O)n2Cc1ccccc1 | 44.4 | 398 | – | 203 | <0.5 | 80.4 | – |
| CCCCNc1nc(N)c2nc(O)n(Cc3cccc(Cl)c3)c2n1 | <0.5 | – | 2.8 | – | – | 4.4 | – |
| CCCCNc1nc(N)c2nc(O)n(CC(C)(C)O)c2n1 | – | <5 | <0.5 | – | – | 0.6 | – |
| CCCCNc1nc(N)c2nc(O)n(Cc3ccc(Cl)cc3)c2n1 | 8.5 | 219 | 8.2 | 7 | <0.5 | 7.4 | – |
| CCCCNc1nc(N)c2nc(O)n(CCc3ccccc3)c2n1 | – | – | – | – | – | <0.5 | – |
| CCCCNc1nc(N)c2nc(O)n(Cc3ccc(CCCC)cc3)c2n1 | – | <5 | <0.5 | – | – | 11 | – |
| CCCCNc1nc(N)c2nc(O)n(Cc3ccc(F)cc3)c2n1 | 12.8 | 313 | – | 139 | <0.5 | 4.2 | – |
| CCCCNc1nc(N)c2nc(O)n(Cc3ccc(C)cc3)c2n1 | 9.2 | 356 | 6.2 | 28 | <0.5 | 2 | – |
| CCCCNc1nc(N)c2nc(O)n(Cc3ccc(OC)cc3)c2n1 | 6.5 | 933 | 4.7 | 73 | <0.5 | 2 | – |
| CCCCNc1nc(N)c2nc(O)n(Cc3ccccc3)c2n1 | – | 465 | <0.5 | 113 | – | 3.4 | – |
| CCCCNc1nc(N)c2nc(O)n(Cc3ccccn3)c2n1 | <0.5 | <5 | 7.4 | – | – | 9.1 | – |
| CCCCNc1nc(N)c2nc(O)n(Cc3ccc4ccccc4c3)c2n1 | <0.5 | <5 | 7.1 | – | – | 17.4 | – |
| CCCCNc1nc(N)c2nc(O)n(CC(C)C)c2n1 | – | – | <0.5 | – | – | 4.1 | – |
| COCCNc1nc(N)c2nc(O)n(Cc3ccccc3)c2n1 | – | 639 | <0.5 | 44 | – | 7.1 | – |
| Nc1nc(NCc2ccncc2)nc2c1nc(O)n2Cc1ccccc1 | 2.2 | 73 | 3.9 | <5 | <0.5 | 9.1 | – |
| CCCCNc1nc(N)c2nc(O)n(Cc3ccc(O)cc3)c2n1 | 12.4 | 20 | – | – | <0.5 | 3.1 | – |
| CCCCNc1nc(N)c2nc(O)n(Cc3cccc4ccccc34)c2n1 | 2.2 | 39 | 34 | <5 | <0.5 | 15.4 | – |
| CCCCNc1nc(N)c2nc(O)n(Cc3ccc(N(C)C)nc3)c2n1 | 9.4 | – | 5.1 | <5 | 4.9 | 2.7 | Activity [7]: <0.5 IU/ml |
| CCCCNc1nc(N)c2nc(O)n(CC3CCCCC3)c2n1 | <0.5 | – | 1.7 | – | – | 3.7 | – |

| SMILES | Activity [1] [IU/ml] | Activity [2] [IU/ml] | Activity [3] [IU/ml] | Activity [4] [IU/ml] | Activity [5] [IU/ml] | Activity [6] [IU/ml] | other results |
| --- | --- | --- | --- | --- | --- | --- | --- |
| CCCCNc1nc(N)c2nc(O)n(Cc3ccc(C(C)(C)C)cc3)c2n1 | <0.5 | <5 | 4.4 | – | – | 13 | – |
| CCCCNc1nc(N)c2nc(O)n(Cc3cccnc3Cl)c2n1 | 3.7 | 94 | 16.3 | <5 | <0.5 | 5 | – |
| CCCCNc1nc(N)c2nc(O)n(Cc3ccc(C)nc3Cl)c2n1 | 8.4 | – | – | <5 | <0.5 | 3.4 | – |
| CCCCNc1nc(N)c2nc(O)n(Cc3ccccc3C)c2n1 | <0.5 | – | 3 | – | – | 3.6 | – |
| CCCCNc1nc(N)c2nc(O)n(Cc3cccnc3)c2n1 | 32.5 | 327 | 16.6 | 76 | 1.6 | 8.1 | Activity [7]: <0.5 IU/ml |
| CCOCc1nc2c(N)nc3ccccc3c2n1CC(C)(C)O [RESIQUIMOD] | 11 | 1714 | 7 | 1176 | 2.8 | 4 | Activity [8]: 44037 IU/ml; Activity [9]: Active; Activity [7]: <0.5 IU/ml; Activity [10]: Active; Activity [11]: 13 IU/ml; Activity [12]: 7 IU/ml; Cmax [13]: 1180 ng/mL |
| CCCCNc1nc(N)c2nc(O)n(Cc3cnccc3Cl)c2n1 | – | – | <0.5 | – | – | 4.2 | – |
| CCCCNc1nc(N)c2nc(O)n(Cc3ccccc3Cl)c2n1 | <0.5 | – | 2 | – | – | 4.5 | – |
| CCCCNc1nc(N)c2nc(O)n(Cc3ccc(Cl)s3)c2n1 | 8.9 | 484 | 11.3 | 34 | <0.5 | 7.2 | – |
| CCCCNc1nc(N)c2nc(O)n(Cc3cnccn3)c2n1 | <0.5 | – | 2.9 | – | – | 4.2 | – |
| CCCCNc1nc(N)c2nc(O)n(Cc3cccc(C)c3)c2n1 | <0.5 | – | 3 | – | – | 5.5 | – |
| CCCCNc1nc(N)c2nc(O)n(Cc3ccncc3)c2n1 | 4.2 | – | 11.9 | 21 | <0.5 | 4.3 | – |
| CCCCNc1nc(N)c2nc(O)n(Cc3cncc(C)c3)c2n1 | 2.4 | – | 2.1 | – | 1.9 | 4.6 | Activity [7]: <0.5 IU/ml |
| CCCCNc1nc(N)c2nc(O)n(Cc3ccc(OCc4ccccc4)cc3)c2n1 | – | – | <0.5 | – | – | 10.6 | – |
| COCCNc1nc(N)c2nc(O)n(Cc3ccc(F)cc3)c2n1 | <0.5 | 521 | 4.8 | 54 | – | 8.3 | – |
| Nc1nc(NCc2ccccc2)nc2c1nc(O)n2Cc1ccc(F)cc1 | – | <5 | <0.5 | – | – | 4.5 | – |
| CCCCNc1nc(N)c2nc(O)n(Cc3cccnc3C)c2n1 | 12.8 | – | 8.3 | – | <0.5 | 3 | – |
| Nc1nc(NCc2ccncc2)nc2c1nc(O)n2Cc1ccc(F)cc1 | 11.1 | 492 | – | 19 | <0.5 | 5.2 | – |
| CCCCNc1nc(N)c2nc(O)n(Cc3ccc(C(F)(F)F)cc3)c2n1 | 2.9 | 276 | 10.7 | 8 | <0.5 | 15.2 | – |
| CCCCNc1nc(N)c2nc(O)n(Cc3ccc(Cl)c(Cl)c3)c2n1 | 0.8 | 136 | – | <5 | <0.5 | 10 | – |
| CCCCNc1nc(N)c2nc(O)n(Cc3ccc(Cl)nc3Cl)c2n1 | <0.5 | – | 14.6 | 42 | – | 5.7 | – |
